Source: PubChem BioAssay (Broad Institute)
Compounds with a hit are over-represented: about 3.1% of the library has one in this group of screens.
PolyA inhibitor: polyadenylation inhibitors in yeast reporter cells, primary screen, luminescence, S. cerevisiae | actives 0.02% (n = 300,000) | activity score, % at 12 µM | S. cerevisiae SKY197-pL101 polyadenylation reporter, beta-gal luminescence; efflux-impaired pdr1/pdr3 knockout yeast; score 100 = 6 SD above DMSO;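 active = lowest replicate activity score at least 50, where 100 means six control SD above control mean; inconclusive = lowest score under 50 but half or more replicates reach 50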;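 note: yeast exposed to compound for 9 h at 30 °C; higher score means more reporter readthrough which indicates perturbed polyadenylation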
Beta apoptosis: inhibitors of cytokine-induced beta cell apoptosis, primary screen, luminescence. INS-1E cytokine-induced death, ATP luminescence, 48 h; percent of positive-control rescue, neutral wells zero. actives 0.8% (n = 300,000). protection from apoptosis, % (test concentration not listed);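 active = Every replicate reaches about 75%, or at least half do and their mean reaches it too, limit read from the data; inconclusive = At least half of replicates reach the limit but their mean does not; inactive = Under half of replicates reach the limit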;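 note: higher means more ATP so stronger rescue from cytokine killing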
T cruzi inh: inhibitors of intracellular T. cruzi growth, primary screen, luminescence, NIH3T3 host cells. T. cruzi beta-gal in NIH3T3, 90 h. inhibition, % (concentration not given with the values). actives 1.4% (n = 300,000). AID 1885, 2009;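 active = mean inhibition across valid replicates above about 55%, limit read from the data; inconclusive = mean below that limit but half or more replicates reach it; inactive = mean below it, under half of replicates reach it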;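 note: signal also drops with host cell toxicity which is not excluded here; higher percent means less beta-gal luminescence so fewer parasites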
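System: mouse NIH/3T3 fibroblasts infected with β-gal-expressing T. cruzi Tulahuen C4 / Input: NIH/3T3 cells, 5,000 per well / Buffer or medium: Low-serum DMEM with 2% FBS / Probe or stimulus: 5000 reporter trypomastigotes per well / Schedule: ≥90 h infection period, 3 h prior cell attachment / Measured by: GalScreen luminescence, 60 min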
CSC inhib: cancer stem cell viability inhibitors, primary screen, luminescence; cancer stem cell-like cells viability; inhibition, % at 7.5 µM; actives 1.1% (n = 300,000); AID 2717, 2010; in the data active = inhibition above about 75%; inconclusive = no clear call, values can overlap the other calls; tested in HMLE shEcad cells
HIF activator: HIF pathway transcriptional activators, primary screen, cell-based, U2OS HRE-luciferase, luminescence; U2OS HRE-luciferase reporter; normalized: DMSO 0%, desferrioxamine 100%; AID 1910, 2009; activation, % at 7.5 µM (by protocol); actives 0.32% (n = 300,000);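 active = mean activation of at least 10% of the iron chelator positive control signal, with at least half of replicates also reaching 10%; inconclusive = mean and replicate majority disagree about reaching 10%; inactive = mean and most replicates under 10%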
Calb FLC: C. albicans growth inhibition with fluconazole, primary screen, CaCi-2 strain, Alamar Blue fluorescence; C. albicans CaCi-2 (fluconazole-resistant clinical isolate) + fluconazole, 48 h; growth inhibition, % (no concentration beside the values); actives 0.57% (n = 300,000);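 active = growth inhibition above about 58% in most replicates, limit read from the data, passing the limit was not always enough; inconclusive = exactly half the replicates above a set limit; inactive = most replicates below a set limit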;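 note: all wells also contain fluconazole at 8 µg/ml as a sub-toxic cotreatment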
A number is an active result; - = inactive; ? = inconclusive; . = no result shown.

SMILES	PolyA inhibitor	Beta apoptosis	T cruzi inh	CSC inhib	HIF activator	Calb FLC
Cc1ccc(OCCCCN2CCCCC2)c(C)c1	-	-	-	-	-	-
Cc1ccc2[nH]c(C)c(/C=N/Nc3nc4ccccc4s3)c2c1	-	-	61	-	-	-
COc1cc(/C=C(/C#N)c2ccc(F)cc2)ccc1Oc1ccc([N+](=O)[O-])cn1	-	-	-	-	-	-
O=C(Nc1ccccc1)Nc1ccc(O)c2ccccc12	-	-	-	98	-	-
CN(C)S(=O)(=O)c1ccc(-c2csc(N/N=C/c3ccco3)n2)cc1	-	-	-	-	-	-
O=C1C=C(c2cnc3ccccc3c2)C[C@@H](c2ccc3c(c2)OCO3)C1	.	-	.	-	.	.
O=[N+]([O-])c1cc([N+](=O)[O-])c(Oc2ccc(Cl)c3cccnc23)cc1NN1CCCCC1	-	-	-	-	-	-
COc1ccccc1N(CC(=O)N(C)Cc1ccccc1)S(=O)(=O)c1cccs1	.	-	.	-	.	.
CC(C)(c1cc(Br)c(O)c(Br)c1)c1cc(Br)c(O)c(Br)c1	.	-	.	103	.	.
COC(=O)/C(=C(/F)SCC(C)=O)C(F)(F)F	-	-	-	-	91	-
O=C(COC(=O)CSc1ccc([N+](=O)[O-])cc1)NCc1cccs1	-	-	-	-	-	-
CN(Cc1ccccc1)C(=O)COC(=O)CCN1C(=O)C2CC=CCC2C1=O (stereo unspecified)	.	-	.	-	.	.
CCN1CCN(Cc2ccc(NC(=O)c3ccc(C)c(NC(=O)c4ccnnc4)c3)cc2C(F)(F)F)CC1	-	-	-	-	-	-
O=C(Nc1ccccc1C(=O)Nc1nnc(C(F)(F)F)s1)c1ccccc1Cl	-	111.9	-	95.1	-	-
Cc1ccc(S(=O)(=O)N2CCC(=O)N(C(COCc3cccc(Cl)c3)Cc3ccccc3)CC2)cc1 (stereo unspecified)	-	-	-	-	-	-
CC(C)C(Nc1ncnc2c1oc1ccccc12)C(=O)O (stereo unspecified)	-	-	77	-	-	-
N#CCc1ccc(NC(=O)/C=C/c2ccc([N+](=O)[O-])o2)cc1	-	.	-	.	-	97
Cc1ccc(CCCNC(=O)C2CCC(=O)N(Cc3cccc(F)c3)C2)cc1 (stereo unspecified)	-	-	-	-	-	-
O=C(/C=C/c1ccco1)Nc1nc(-c2ccccc2)cs1	-	-	-	-	-	-
Oc1cccc(/C=N/N(Cc2ccccc2)c2ccccc2)c1	-	-	-	87.0	-	-
CC(C(=O)O)N1CCCCC1 (stereo unspecified)	-	-	-	-	-	-
Oc1ccc(Nc2ncnc3c2oc2ccccc23)cc1	-	-	-	-	-	-
COCCn1c(SCc2ccc(OC)c(F)c2)nc2ccccc2c1=O	-	-	75	-	-	-
COc1ccccc1OCC(=O)N/N=C/C=C/c1ccc([N+](=O)[O-])o1	-	-	58	-	-	94
CC(C)Nc1nc(NC(C)C)nc(SCC(N)=O)n1	-	-	-	-	-	-
SMILES	PolyA inhibitor	Beta apoptosis	T cruzi inh	CSC inhib	HIF activator	Calb FLC
OC(CNCc1ccccc1)COc1ccccc1 (stereo unspecified)	-	-	-	-	-	-
COc1ccc2c(c1)C(C)=CC(C)(C)N2S(=O)(=O)c1ccc(NC(C)=O)cc1	-	-	-	-	-	-
COc1ccc(/C=N/N=C/c2ccc(OC)c(OC)c2)cc1OC	-	-	-	-	-	-
CC1CCCCN1S(=O)(=O)c1ccc(C(=O)Nc2ccccc2-c2nc3ccccc3[nH]2)cc1 (stereo unspecified)	-	-	-	-	-	-
Cc1ccc(-c2cc3cccc[n+]3cc2-c2ccc(C)cc2)cc1	-	110.4	60.4	-	-	-
Brc1ccc(/C=C/C=N/Nc2nc3ccccc3s2)cc1	-	-	-	-	-	99
COc1cccc(OC)c1C(=O)Nc1sc2c(c1C(N)=O)CCN(Cc1ccccc1)C2	-	-	-	-	-	-
Cc1cc(C)cc(N=c2c([N+](=O)[O-])nn(-c3ccc4c(c3)OCCO4)n2O)c1	-	-	58	-	-	-
Cn1c(=O)c(C#N)c(-c2ccc(F)cc2)c2cc(C(=O)c3cc(Cl)cc(Cl)c3O)cnc21	-	-	-	124	-	-
Cc1ccc2nc(NC(=O)C3CCN(S(=O)(=O)c4cc([N+](=O)[O-])ccc4Cl)CC3)sc2c1	-	-	67	-	-	-
CC[n+]1c(/C=C2\Sc3ccccc3N2C)ccc2cccc(C)c21	-	.	63	.	-	102
O=C(/C=C/c1ccc2c(c1)OCO2)Nc1nc(-c2ccc(F)cc2F)cs1	-	-	-	95.4	-	-
CCOc1ccc(C(=O)NCc2ccco2)cc1Cl	-	.	-	-	-	-
CCNc1nc(NCC)nc(N(C#N)CCOc2ccccc2)n1	-	-	-	-	-	-
OCCCNCc1ccc(N(c2ccccc2)c2ccccc2)cc1	-	-	-	-	-	-
CNc1nc(N)c([N+](=O)[O-])c(NC2CCCCC2)n1	-	-	-	-	-	-
Cc1onc(-c2ccccc2)c1C(=O)N/N=C(\N)COc1ccc(Cl)cc1	-	-	-	-	-	86
O=[N+]([O-])c1cc(Cl)cc(/C=N/NC(=S)Nc2ccc(S(=O)(=O)N3CCOCC3)cc2)c1O	-	-	-	-	-	108.6
COc1ccc(/C=C(\C#N)C(=O)Nc2cccc3ncccc23)cc1OC	-	-	-	-	-	-
O=C1NC(=O)/C(=C/c2cccc3ccccc23)S1	-	.	-	-	-	106.6
CCN1/C(=C/C=C/C=C/C=C/c2sc3ccccc3[n+]2CC)Sc2ccccc21	-	-	-	-	-	-
CCCCC(CC)COC(=O)CCCCC(=O)OCC(CC)CCCC (stereo unspecified)	.	-	.	-	.	.
Cc1cc(C)[n+](Cc2ccccc2)cc1C(N)=O	-	-	-	-	21.4	-
O=[N+]([O-])c1cccc(-c2csc(N/N=C/c3cccc(O)c3)n2)c1	-	-	?	87.0	-	-
C(=N\Nc1nc2ccccc2s1)/c1ccccn1	-	.	-	94	-	-
Cc1c(CN2CCC(CO)(Cc3cccc(C(F)(F)F)c3)CC2)c2ccccc2n1C	-	-	56	.	-	-
